NPY1 pot ag = NPY-Y1 receptor potentiators or agonists, primary screen, cell-based; hit rate 0.37% among 220,000; AID 1304, 2008; activation, % at 3.6 µM; NPY-Y1 expressing cells, potentiator/agonist activation; in the data active = activation above about 33%, passing the limit was not always enough;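 also: cells stimulated with NPY at EC10 then isoproterenol at EC100; 0% = low agonist plus stimulus and 100% = saturating agonist plus stimulus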
Target sequence (P25929 whole entry, looked up): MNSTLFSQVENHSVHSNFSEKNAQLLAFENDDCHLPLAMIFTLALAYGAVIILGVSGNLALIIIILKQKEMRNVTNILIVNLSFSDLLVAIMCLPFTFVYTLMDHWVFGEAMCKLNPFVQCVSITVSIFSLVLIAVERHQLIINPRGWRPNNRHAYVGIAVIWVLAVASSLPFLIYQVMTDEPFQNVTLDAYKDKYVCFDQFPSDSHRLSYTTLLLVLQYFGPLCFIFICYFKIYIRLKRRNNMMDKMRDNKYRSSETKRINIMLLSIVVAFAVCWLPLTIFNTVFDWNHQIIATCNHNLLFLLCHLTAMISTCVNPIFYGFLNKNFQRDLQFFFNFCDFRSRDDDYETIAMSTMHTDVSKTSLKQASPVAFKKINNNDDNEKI
NPY Y2 blocker = NPY-Y2 receptor antagonists, primary screen, cell-based | NPY-Y2 expressing cells, antagonist mode | inhibition, % at 2.7 µM | hit rate 0.99% among 140,000 | AID 793, 2007; in the data active = inhibition above about 17%;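 also: 0% = vehicle with agonist challenge and 100% = reference antagonist with challenge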
Target sequence (P49146 whole entry, looked up): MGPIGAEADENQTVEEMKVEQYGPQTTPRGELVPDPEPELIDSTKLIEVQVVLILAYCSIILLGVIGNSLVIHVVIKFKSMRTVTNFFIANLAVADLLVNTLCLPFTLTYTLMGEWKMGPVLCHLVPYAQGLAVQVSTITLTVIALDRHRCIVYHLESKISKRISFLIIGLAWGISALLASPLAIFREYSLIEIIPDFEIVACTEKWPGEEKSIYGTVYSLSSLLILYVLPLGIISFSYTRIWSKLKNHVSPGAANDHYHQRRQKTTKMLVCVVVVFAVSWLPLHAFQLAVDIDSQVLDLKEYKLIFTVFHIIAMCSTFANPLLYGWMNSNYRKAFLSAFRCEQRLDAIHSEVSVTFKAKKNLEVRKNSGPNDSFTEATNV
NPY-Y1 antag = NPY-Y1 receptor antagonists, primary screen, cell-based; inhibition, % at 3.6 µM; Neuropeptide Y receptor type 1 (Homo sapiens), P25929; hit rate 1% among 200,000; HEK293-CNG Y1 cells, membrane potential fluorescence; NPY at EC95, then isoproterenol;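 active = inhibition above the campaign mean inhibition of all tested compounds plus 3 SD, cut at about 20% in these data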;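 also: 0% = DMSO wells given NPY plus isoproterenol and 100% = isoproterenol alone without NPY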
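Assay system: HEK293 cells with Y1 receptor plus CNG channel | Probe or stimulus: NPY (25 nM), isoproterenol (1 µM), Ro 20-1724 (25 µM) | Timing: Compound incubation 1 h at room temperature, readout 45 min post-stimulation | Measured by: Membrane-potential fluorescent dye readout | Benchmarks: High control isoproterenol alone, low control NPY with isoproterenol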
NPY-Y2 PAM-ag = NPY-Y2 potentiators or agonists, primary screen, cell-based; hit rate 0.45% among 220,000; AID 1359, 2008; activation, % at 3.6 µM; cells expressing NPY-Y2, potentiator/agonist read-out; in the data active = activation above about 27%;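 also: cells stimulated with NPY near EC25 plus isoproterenol at EC100; 0% = vehicle plus submaximal agonist and 100% = vehicle plus saturating agonist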
NPY-Y1 antag ct = NPY-Y1 receptor antagonists, selectivity check, counter-screen for NPY-Y2 antagonist project, cell-based | shares compounds with NPY Y2 blocker | cell-based NPY-Y1 antagonism counterscreen | hit rate 19% among 710 | inhibition, % at 3.6 µM | AID 1256, 2008; in the data active = inhibition above about 20%;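 also: cells challenged with NPY then isoproterenol with cAMP sensed through a CNG channel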
NPY-Y2 ant conf = NPY-Y2 receptor antagonists, retest of hits, confirmation, HEK293-CNG cells, membrane potential fluorescence, triplicate | shares compounds with NPY Y2 blocker | HEK293 NPY-Y2 CNG channel | inhibition, % at 2.8 µM | hit rate 32% among 710;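 active = mean inhibition of triplicate wells above the hit cutoff set in the primary screen, cut at about 17% in these data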;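 also: 0% = DMSO with NPY challenge and 100% = BIIE0246 high control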
Starred values were filed as active, the others as inactive; nt = no result given; ! = a repeat was not active. A selection: hits, their analogues and other compounds. The true share with any hit is near 1.8%.

SMILES | NPY1 pot ag | NPY Y2 blocker | NPY-Y1 antag | NPY-Y2 PAM-ag | NPY-Y1 antag ct | NPY-Y2 ant conf
CCOC(=O)CCCCC(=O)c1[nH]c(=O)[nH]c1CSc1nnc2c3ccccc3n(C(C)C)c2n1 | -30.7 | 32.1* | 4.4 | 0.4 | 18.1 | 44.9*
CCn1nc(C(=O)OCC(=O)c2cc(C)n(Cc3cccs3)c2C)c2ccccc2c1=O | -15.2 | 24.4* | 16.7 | -23.8 | 19.5 | 24.9*
COc1cccc(C2=Nn3c(nnc3-c3ccccc3O)SC2)c1 | -77.3 | 6.6 | 7.0 | -12.3 | nt | nt
N/C(Cc1ccc(Cl)cc1)=N\OC(=O)Cc1ccc([N+](=O)[O-])cc1 | -26.9 | 2.4 | 4.3 | -15.4 | nt | nt
O=C(NCc1ccccc1)NC1CCS(=O)(=O)C1 (stereo not given) | 7.2 | nt | -4.1 | -1.2 | nt | nt
CCOc1ccccc1C(=O)Nc1ccccc1C(N)=O | -26.6 | 3.4 | 0.4 | -18.5 | nt | nt
O=C(CCSc1nc(-c2ccco2)cc(C(F)(F)F)n1)Nc1ccc2c(c1)OCO2 | -45.6 | 8.0 | 9.6 | -21.5 | nt | nt
COc1ccc(C2=C(CN(C)C)C(c3ccccc3)c3ccccc3O2)cc1 (stereo not given) | -17.0 | 18.1*! | 23.5*! | -20.9 | 24.9* | 34.3*
CN(CC(=O)Nc1ccc(C#N)cc1)Cc1ccc(Cl)cc1 | -7.6 | 18.1* | 2.7 | -7.1 | 2.4 | 1.2
O=C(CSc1ccc(-c2cccc([N+](=O)[O-])c2)nn1)NC1CCCC1 | -22.4 | nt | 6.8 | -7.3 | nt | nt
Cc1ccc(Nc2c(-c3ccc(N4CCOCC4)cc3)nc3ncccn23)cc1 | -19.7 | -0.4 | 7.5 | 3.1 | nt | nt
COc1ccc(CCNC(=O)c2sc3ccccc3c2Cl)cc1OC | -10.0 | 26.1* | 10.9 | -16.0 | 11.1 | 11.2
Cc1nc(CCNC(=O)c2cccs2)cs1 | -4.0 | 0.3 | -0.6 | 5.2 | nt | nt
CCCCC(=O)N/N=C/c1ccc(N2CCOCC2)c([N+](=O)[O-])c1 | -32.3 | 20.6* | -0.3 | -5.9 | 8.0 | 17.4*
CCOC(=O)Cn1c(=O)oc2cc(S(=O)(=O)NC(C)(C)CC)ccc21 | 11.8 | nt | nt | 4.7 | nt | nt
CC(C)COP(=O)(OCC(C)C)C(Nc1ccccc1)c1ccc2c(c1)OCO2 (stereo not given) | -6.0 | 19.7* | 17.1 | 13.0 | 10.9 | 6.2
CCN(CC)c1ccc(C(=O)OCC(=O)Nc2ccccc2-c2ccccc2)cc1 | -28.8 | 20.8* | 6.5 | -0.1 | 12.4 | 11.4
O=C(COc1ccccc1)Nc1cc(C(F)(F)F)ccc1N1CCCC1 | -12.8 | 19.6* | 19.8 | -24.2 | 26.8* | 14.7
c1coc(CNc2nc(N3CCCCC3)nc3ccccc23)c1 | -22.7 | 26.4* | 19.4 | -8.1 | 18.1 | 15.5
COc1ccccc1N(C(=O)CCl)c1cn(C(C)=O)c2ccccc12 | 13.5 | nt | nt | 15.2 | nt | nt
Cc1ccc(C)c(NC(=S)NCc2ccc3c(c2)OCO3)c1 | -15.1 | 10.7 | 7.8 | -22.8 | nt | nt
COc1cc(C)c(Br)cc1S(=O)(=O)NCCN1CCOCC1 | 0.0 | nt | 0.2 | -0.7 | nt | nt
CC1CCCN(C(=O)Cc2cn(Cc3cccc(Cl)c3)c3ccccc23)C1 (stereo not given) | -4.8 | 17.4* | 10.4 | -22.4 | 4.9 | 4.5
O=C(COC(=O)/C=C/c1cccc(Cl)c1)Nc1ccccc1-c1ccccc1 | -13.4 | 18.8* | 7.0 | -0.9 | 21.0* | 29.9*
COc1ccc(OC)c(-n2c(SCC(=O)Nc3cccc(S(N)(=O)=O)c3)nc3ccccc3c2=O)c1 | -14.4 | nt | nt | 11.3 | nt | nt
SMILES | NPY1 pot ag | NPY Y2 blocker | NPY-Y1 antag | NPY-Y2 PAM-ag | NPY-Y1 antag ct | NPY-Y2 ant conf
Cc1nn(-c2ccccc2)c2nc3c(cc12)C(=O)CCC3 | 0.1 | 1.8 | 6.0 | -7.3 | nt | nt
CC(Oc1ccccc1)C(=O)N1CCN=C1SCc1ccccc1 (stereo not given) | 5.2 | nt | 4.9 | -6.3 | nt | nt
O=C(COC(=O)c1ccc(-c2ccccc2)cc1)Nc1ccccc1-c1ccccc1 | 2.6 | 30.8* | -4.4 | 2.7 | 15.5 | 19.1*
Cc1cc(C)nc(N/N=C/C2=C(N3CCOCC3)C(=C/c3ccccc3)/CC2)n1 | 0.3 | 75.7* | 16.8 | 5.5 | 56.0* | 71.7*
CCOCCCn1c(=N)c(C(=O)NCc2ccc3c(c2)OCO3)cc2c(=O)n3ccccc3nc21 | -12.0 | 23.0* | 19.0 | 5.8 | 18.1 | 8.1
COc1ccc(/C=N/NC(=O)c2nc(-c3ccccc3)cc(-c3ccccc3)n2)cc1O | -19.2 | 11.2 | 8.7 | -28.6 | nt | nt
COc1ccccc1CNc1cc(CSc2ccc(Cl)cc2)nc(C)n1 | -4.4 | 16.7 | 11.5 | 3.3 | nt | nt
Cc1nc2ccccc2c(=O)n1NC(=O)/C=C/c1ccc(Br)cc1 | -17.0 | 18.2* | 18.0 | -8.6 | 15.9 | 10.6
CC1=CC(C)(C)n2c(O)c(N=NC(N)=S)c3cccc1c32 | -10.8 | 0.7 | -4.9 | 13.0 | nt | nt
O=C(COC(=O)c1c2c(nc3ccccc13)CCCCC2)NCc1ccc2c(c1)OCO2 | -21.1 | 24.9* | 16.6 | -19.5 | 22.5* | 13.9
CN(C)c1cccc(C(=O)OCC(=O)Nc2ccccc2-c2ccccc2)c1 | -15.0 | 4.4 | 2.0 | 2.7 | nt | nt
NS(=O)(=O)c1ccc(NC(=O)COC(=O)/C(=C/c2cccs2)c2cccs2)cc1 | 28.2 | nt | -6.5 | 8.8 | nt | nt
COc1ccc(C(=S)N2CCN(c3ccccc3Cl)CC2)cc1OC | -14.0 | nt | nt | -11.5 | nt | nt
CCOc1ccccc1NC(=S)N1CCN(c2nc(-c3cccc(OC)c3)cs2)CC1 | 2.0 | nt | 3.2 | -4.9 | nt | nt
CCOC(=O)c1ccc(N2C(=O)c3n[nH]c(-c4ccco4)c3C2c2ccc([N+](=O)[O-])cc2)cc1 (stereo not given) | -62.6 | 25.7* | 19.3 | -68.2 | 21.9* | 16.9
CSc1ccc(Cl)c(C(=O)NCCOc2cc(C)ccc2C(C)C)c1 | -15.6 | 17.1* | 0.4 | -35.8 | 5.5 | 7.0
CC(C)(C)n1nnnc1C(c1cccs1)N(Cc1ccc(Cl)cc1)CC1CCCO1 (stereo not given) | -20.6 | 28.3* | 11.3 | 2.4 | 19.4 | 10.8
NCC(=O)Nc1ccc(Cl)cc1C(=O)c1ccc[nH]1 | 0.2 | nt | nt | -4.9 | nt | nt
Cc1ccc(C)c(NS(=O)(=O)c2cc(C(=O)Nc3ccccc3-c3ccccc3)ccc2Cl)c1 | 2.8 | 68.8* | 0.9 | -32.8 | 2.2 | 103.2*
CCCCNC(=O)CN1C(=O)C(CC)Oc2ccc(Cl)cc21 (stereo not given) | -28.3 | 22.5* | 17.1 | -22.9 | 7.0 | 6.9
Cc1ccc(S(=O)(=O)Cn2nnnc2C(C(C)C)N2CCc3ccccc3C2)cc1 (stereo not given) | -14.5 | 3.4 | 0.6 | 1.2 | nt | nt
CC(=O)NC(C)CCc1ccccc1 (stereo not given) | -7.2 | nt | nt | -11.5 | nt | nt
Cc1ccc(C(=O)NC2c3ccccc3-c3ccccc32)cc1 | 5.0 | 19.1* | 16.4 | -6.6 | 11.6 | 10.8
COC(=O)NNC(=O)c1ccc(C)c(Br)c1 | -4.5 | -0.1 | 8.2 | -3.1 | nt | nt
CC1=C(C(=O)Nc2ccccn2)C(c2cn(C)nc2C)C2=C(CCCC2=O)N1 (stereo not given) | -3.7 | nt | -3.5 | 6.8 | nt | nt

Source: PubChem
